Measurements: ChEMBL document CHEMBL4266038, “Total Synthesis of Xanthoangelol B and Its Various Fragments: Toward Inhibition of Virulence Factor Production of Staphylococcus aureus” (J Med Chem, 2018)
The source made the active and inactive calls. The calls are words filed in the database; no cut-off is given here.

Tests used:
[1] = test system: Staphylococcus aureus subsp. aureus USA300; assay: Inhibition of methicillin-resistant Staphylococcus aureus USA300 SaeRS assessed as reduction in alpha-hemolysin mediated hemolysis of human erythrocytes at 8 uM after 8 hrs by ELISA
How it was run: (§1)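 Overnight cultures of wild-type USA300 or the saeS mutant were diluted 1:100 in TSB and grown to OD600 = 1. Cells at 5x10^5/ml were grown with compound for 8 h at 37 °C, 250 rpm. Supernatants were mixed 1:1 with 5% DPBS-washed human RBC for 30 min, then centrifuged, and hemolysis was read at OD540. Experiments were run in triplicate.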

[2] = test system: Staphylococcus aureus subsp. aureus USA300; assay: Inhibition of methicillin-resistant Staphylococcus aureus USA300 SaeRS assessed as reduction in alpha-hemolysin mediated hemolysis of human erythrocytes at 4 uM after 8 hrs by ELISA; how it was run: as §1
[3] = test system: Staphylococcus aureus subsp. aureus USA300; assay: Inhibition of methicillin-resistant Staphylococcus aureus USA300 SaeRS Tn551 deletion mutant assessed as reduction in alpha-hemolysin mediated hemolysis of human erythrocytes at 15 uM after 8 hrs by ELISA relative to control; how it was run: as §1
[4] = test system: Staphylococcus aureus subsp. aureus USA300; assay: Inhibition of methicillin-resistant Staphylococcus aureus USA300 SaeRS Tn551 deletion mutant assessed as reduction in alpha-hemolysin mediated hemolysis of human erythrocytes at 8 uM after 8 hrs by ELISA relative to control; how it was run: as §1

SMILES: C=C(C)C(O)CC/C(C)=C/Cc1c(O)ccc(C(=O)CC(O)c2ccc(O)cc2)c1O (stereo unspecified)
- inhibition [1]: Active
- inhibition [2]: Active
- inhibition [3]: 87.4%

SMILES: C=C(C)C(O)CC/C(C)=C/Cc1c(O)ccc(C(=O)/C=C/c2ccc(O)cc2)c1O (stereo unspecified) [XANTHOANGELOL B]
- inhibition [1]: Active
- inhibition [2]: Active
- inhibition [4]: 86.9%
